Measurements from ChEMBL document CHEMBL3271971, “Antineoplastic and biochemical properties of arylsulfonylhydrazones of 2-formylpyridine N-oxide” (J Med Chem, 1976).

What was measured:
Mus musculus [1] = assay: Toxicity in CD-1 mouse allografted with mouse EAC cells assessed as change in body weight at 40 mg/kg administered qd for 6 days (reference value: 26.8%); type: organism-based, Ehrlich; parameters: dose 40 mg/kg; conditions: in vivo, 144 h
How it was run: (§1)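 Ascitic tumors were transplanted from a donor mouse bearing a 7-day tumor. Daily doses were given for six consecutive days. Percentage body-weight change from onset to termination of therapy served as the index of drug toxicity.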

[2] = Antineoplastic activity against mouse S180A cells allografted in CD-1 mouse assessed as average survival at 20 mg/kg administered qd for 6 days (reference value: 12.9 +/- 1.2 days); type: functional
How it was run: (§2)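 Ascitic tumours were transplanted from an appropriate donor mouse carrying a 7-day tumour growth. Drug was given at 10–60 mg/kg/day for six consecutive days. Sensitivity was judged by prolongation of survival time relative to untreated tumour-bearing controls. Mice were weighed throughout, and percentage weight change from onset to end of therapy indicated toxicity.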

L1210 = assay: Antineoplastic activity against mouse L1210 cells allografted in BDF1 mouse assessed as average survival at 20 mg/kg administered qd for 6 days (reference value: 8.2 +/- 0.4 days); type: functional; how it was run: as §2
Mus musculus [3] = assay: Effect on RNA synthesis in tumor of CD-1 mouse allografted with mouse S180A cells assessed as [3H]-uridine incorporation at 80 mg/kg, ip pretreated for 3 hrs followed by radiotracer-addition measured after 1 hr relative to control; type: functional; conditions: route intraperitoneal
How it was run: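 Mice bearing 6-day Sarcoma 180 ascites implants received a single ip dose of 80 mg/kg. At the stated pretreatment time they were given ip tracer: 200 μg thymidine-3H, 200 μg uridine-3H or 125 μg DL-leucine-14C. After 1 h of incorporation, specific radioactivity of DNA, RNA or protein was read as % of control incorporation.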

Mus musculus [4] = assay: Effect on RNA synthesis in tumor of CD-1 mouse allografted with mouse S180A cells assessed as [3H]-uridine incorporation at 40 mg/kg, ip pretreated for 1 hr followed by radiotracer-addition measured after 1 hr relative to control; type: functional; conditions: route intraperitoneal
How it was run: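 Sarcoma 180 ascites cells implanted 6 days earlier. Mice received a single ip dose of 10–80 mg/kg, then 1 h later an ip tracer: 200 μg thymidine-3H, 200 μg uridine-3H or 125 μg DL-leucine-14C. Tracer was incorporated for 1 h. Specific activity of tumor-cell DNA, RNA or protein is expressed as % of untreated controls. Values are means of 4-16 mice, each analyzed separately.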

Mus musculus [5] = assay: Toxicity in BDF1 mouse allografted with mouse L1210 cells assessed as change in body weight at 20 mg/kg administered qd for 6 days (reference value: 13.6%); type: organism-based; parameters: dose 20 mg/kg; conditions: in vivo, 144 h; how it was run: as §1

Cc1ccc(S(=O)(=O)N/N=C/c2cccc[n+]2[O-])cc1
Activity (Mus musculus [1]): -3.3% | Survival [2]: 24.9 days | Survival (L1210): 8.6 days | Activity (Mus musculus [3]): 62% | Activity (Mus musculus [4]): 65% | Activity (Mus musculus [5]): 10.6%
